From ChEMBL document CHEMBL4270633, “Discovery of novel vinyl sulfone derivatives as anti-tumor agents with microtubule polymerization inhibitory and vascular disrupting activities” (Eur J Med Chem, 2018)
The source made the active and inactive calls. The rule behind the calls is not given here.

How the values were obtained:
K562 [1] = assay: Antiproliferative activity against human K562 cells after 72 hrs by MTT assay; assay type: functional, cell-based; details: K562, 72 h
In short: (§1)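 Cells seeded and held 24 h at 37 °C, 5% CO2, then exposed to a concentration series in medium with 0.1% DMSO for 72 h. MTT (5 mg/mL in PBS) added for 4 h and OD read at 490 nm. IC50 taken from dose-response curves; mean ± SD of at least three independent experiments.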

H22 [2] = assay: Antitumor activity against mouse H22 cells implanted in ICR mouse assessed as tumor growth inhibition at 30 mg/kg, iv administered once daily for 21 consecutive days relative to control; assay type: functional; details: read-out: TGI
In short: (§2)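 Male ICR mice, five weeks old, inoculated s.c. in the right flank with 1 × 10^6 H22 cells. After one day, randomized into groups of six. Given i.v. 15 or 30 mg/kg daily for 21 days in 10% DMF/2% Tween 80/88% saline, or 8 mg/kg every 2 days; vehicle control given i.v. Tumors excised and weighed; inhibition (%) = (1 − treated/control mean tumor weight) × 100.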

K562 [3] = assay: Induction of apoptosis in human K562 cells at 0.01 uM after 48 hrs by Annexin V-FITC/propidium iodide staining based flow cytometry (reference value: 1.46%)
HepG2 = assay: Antiproliferative activity against human HepG2 cells after 72 hrs by MTT assay; assay type: functional, cell-based; details: HepG2, 72 h; in short: as §1
K562 [4] = assay: Cell cycle arrest in human K562 cells assessed as accumulation at S phase at 0.005 uM after 48 hrs by propidium iodide staining based flow cytometry (reference value: 49.41%); assay type: functional
K562 [5] = assay: Cell cycle arrest in human K562 cells assessed as accumulation at S phase at 0.02 uM after 48 hrs by propidium iodide staining based flow cytometry (reference value: 49.41%); assay type: functional
K562 [6] = assay: Induction of apoptosis in human K562 cells at 0.02 uM after 48 hrs by Annexin V-FITC/propidium iodide staining based flow cytometry (reference value: 1.46%); assay type: functional
In short: (§3)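 K562 cells treated 48 h at 0, 0.05, 0.1, 0.2 µM or 0, 0.005, 0.010, 0.020 µM. Washed in PBS, resuspended in Annexin V binding buffer and stained 15 min in the dark. Early plus late apoptotic fractions quantified by flow-cytometric quadrant analysis.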

K562 [7] = assay: Cell cycle arrest in human K562 cells assessed as accumulation at G1 phase at 0.01 uM after 48 hrs by propidium iodide staining based flow cytometry (reference value: 41.08%); assay type: functional
[8] = Inhibition of porcine brain tubulin polymerization after 30 mins by spectrophotometric method; parameters: species or system Sus scrofa
In short: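 Purified tubulin (2 mg/mL) in PEM buffer (80 mM PIPES pH 6.9, 0.5 mM EGTA, 2 mM MgCl2, 15% glycerol), preincubated on ice with compound or DMSO vehicle, then GTP added. Absorbance at 340 nm followed at 37 °C for 30 min. IC50 derived from area under the polymerization curve.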

K562 [9] = assay: Induction of apoptosis in human K562 cells at 0.005 uM after 48 hrs by Annexin V-FITC/propidium iodide staining based flow cytometry (reference value: 1.46%); assay type: functional; in short: as §3
K562 [10] = assay: Disruption of microtubule network in human K562 cells at 0.005 to 0.02 uM after 24 hrs by DAPI staining based immunofluorescent microscopic method; assay type: cell-based
In short: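 K562 cells exposed for 24 h to 0.1% DMSO vehicle or to 0.05, 0.10, 0.20 µM or 0.005, 0.010, 0.020 µM. Fixed in 4% paraformaldehyde, blocked with goat serum 20 min at room temperature, then anti-α-tubulin antibody 2 h at 37 °C. Fluorescent antibody staining, DAPI nuclear counterstain, fluorescence microscopy.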

H22 [11] = assay: Antitumor activity against mouse H22 cells implanted in ICR mouse assessed as tumor growth inhibition at 15 mg/kg, iv administered once daily for 21 consecutive days relative to control; assay type: functional; details: read-out: TGI; in short: as §2
K562 [12] = assay: Cell cycle arrest in human K562 cells assessed as accumulation at G2 phase at 0.01 uM after 48 hrs by propidium iodide staining based flow cytometry (reference value: 9.51%); assay type: functional
A549 = assay: Antiproliferative activity against human A549 cells after 72 hrs by MTT assay; assay type: functional, cell-based; details: A549, 72 h; in short: as §1
HUVEC = assay: Antivascular activity against HUVEC assessed as reduction in wound closure after 24 hrs by phase contrast microscopic method; assay type: functional, cell-based; details: Homo sapiens
In short: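 Scratch wounds made with a sterile 200 µL pipette tip, then treated at 0.05, 0.10, 0.20 µM or 0.005, 0.010, 0.020 µM. Phase-contrast images taken at 0 h and 24 h after treatment.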

K562 [13] = assay: Cell cycle arrest in human K562 cells assessed as accumulation at S phase at 0.01 uM after 48 hrs by propidium iodide staining based flow cytometry (reference value: 49.41%); assay type: functional
K562 [14] = assay: Cell cycle arrest in human K562 cells assessed as accumulation at G1 phase at 0.005 uM after 48 hrs by propidium iodide staining based flow cytometry (reference value: 41.08%); assay type: functional
K562 [15] = assay: Antiproliferative activity against human K562 cells at 1 uM after 72 hrs by MTT assay; assay type: functional, cell-based
K562 [16] = assay: Cell cycle arrest in human K562 cells assessed as accumulation at G2 phase at 0.005 uM after 48 hrs by propidium iodide staining based flow cytometry (reference value: 9.51%); assay type: functional
K562 [17] = assay: Cell cycle arrest in human K562 cells assessed as accumulation at G1 phase at 0.02 uM after 48 hrs by propidium iodide staining based flow cytometry (reference value: 41.08%); assay type: functional
K562 [18] = assay: Induction of apoptosis in human K562 cells after 48 hrs by Annexin V-FITC/propidium iodide staining based flow cytometry; assay type: functional, cell-based; in short: as §3
K562 [19] = assay: Cell cycle arrest in human K562 cells assessed as accumulation at G2 phase at 0.02 uM after 48 hrs by propidium iodide staining based flow cytometry (reference value: 9.51%); assay type: functional

Compound `COc1ccc(/C=C\c2cc(OC)c(OC)c(OC)c2)cc1O` [COMBRETASTATIN A4] has an IC50 (K562 [1]) of 21 nM, an inhibition in vivo at 30 mg/kg (H22 [2]) of 56.7% and an Activity (K562 [3]) of 53.05%. For the same compound, the IC50 (HepG2) was 12 nM, the Activity (K562 [4]) was 40.02% and the Activity (K562 [5]) was 18.54%. The Activity (K562 [6]) was 63.05%, the Activity (K562 [7]) was 61.16% and the IC50 [8] was 2170 nM. For the same compound, the Activity (K562 [9]) was 25.28%, the Activity (K562 [10]) was “Active” and the inhibition in vivo at 15 mg/kg (H22 [11]) was 45%. For the same compound, the Activity (K562 [12]) was 22.59%, the IC50 (A549) was 37 nM and the Activity (HUVEC) was “Dose-dependent effect”. The Activity (K562 [13]) was 16.25%, the Activity (K562 [14]) was 46.14% and the Activity (K562 [15]) was “Active”. The Activity (K562 [16]) was 13.84%, the Activity (K562 [17]) was 56.51% and the Activity (K562 [18]) was “Dose-dependent effect”. It also gave an Activity (K562 [19]) of 24.95%.
